These results are taken from ChEMBL document CHEMBL4321830, “A Chemical-Intervention Strategy To Circumvent Peptide Hydrolysis by d-Stereoselective Peptidases” (J Med Chem, 2019).

Each structure is given as a SMILES string. Active and inactive are the calls of the source. No cut-off for these calls is given here. Where a SMILES comes first, the peptide text is derived from it. [ ]: non-standard residue; d: D form. The star is where a group is joined. d(aIle) = CC[C@H](C)[C@@H](N)C(=O)O; NMeF = CN[C@@H](Cc1ccccc1)C(=O)O; dDab = NCC[C@@H](N)C(=O)O; Octanoyl = CCCCCCCC(=O)*; Dab = NCC[C@H](N)C(=O)O; Aib = CC(C)(N)C(=O)O; Sar = CNCC(=O)O Bounds are passed on as bounds.

By MIC is commonly meant the lowest concentration that inhibits growth of the organism.

The subject of one data set is D-peptidase BogQ. Kind of data set: Substrate activity at bacterial D-peptidase BogQ expressed in Escherichia coli BL21 assessed as enzyme-mediated compound hydrolysis at 50 uM incubated for 1 hr by UPLC-MS analysis. The data set is classed as ADME. The settings on record: bacteria; read-out: Activity. The procedure, abridged:
(§1)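 His-purified (Ni-NTA) enzyme from IPTG-induced E. coli BL21 (200 μM IPTG after 15 °C hold). Substrate 50 μM with BogQ 20 nM for 1 h or TriFpep 200 nM for 24 h, 37 °C, in 25% PBS pH 7.4. Quenched with cold methanol, cleavage ratio by UPLC–MS at end point; two independent experiments.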

Another data set deals with D-peptidase TriF. Put plainly: Substrate activity at Paenibacillus polymyxa CICC10580 D-peptidase TriF expressed in Escherichia coli BL21 assessed as enzyme-mediated compound hydrolysis at 50 uM incubated for 24 hrs by UPLC-MS analysis. Type of data set: ADME. To be noted: read-out: Activity. Summed up: as §1
Data set [1] relates to Escherichia coli. Kind of data set: Antibacterial activity against Escherichia coli NCTC 12241 assessed as bacterial growth inhibition by microbroth dilution method. Type of data set: functional. In general terms: Dilution methods test growth across graded concentrations, often in twofold steps.
The next data set relates to Staphylococcus aureus. Kind of data set: Antibacterial activity against Staphylococcus aureus NCTC 10788 assessed as bacterial growth inhibition by microbroth dilution method. Type of data set: functional.
Data set [2] can be described thus: Hemolytic activity in sheep erythrocytes assessed as hemolysis at 200 ug/ml incubated for 30 by spectrophotometry relative to control. The data set is classed as ADME, cell-based, Ovis aries, Erythrocyte. The settings on record: read-out: Activity. The procedure, abridged:
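Defibrinated sheep blood washed four times in PBS, resuspended, mixed 1:1 with peptide in PBS (200 μg/mL in well before mixing); 30 min, 37 °C. Diluted, centrifuged, supernatant absorbance at 415 nm. Percent hemolysis relative to 0.1% Triton X-100, PBS blank; triplicate, two independent experiments averaged.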

For data set [3], the system named is Escherichia coli. Put plainly: Binding affinity to Escherichia coli NCTC 12241 lipid 2 assessed as formation of zone of inhibition at 60 uM incubated for 16 hrs by spot-on-lawn assay. The procedure, abridged:
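E. coli NCTC 12241 suspended to OD600 ~1.0 in MHB, mixed into molten 0.75% MH soft agar and poured over 1.5% MHA. Peptide (final 60 μM) preincubated at 37 °C with 7 equiv chemically synthesized Gram-positive lipid II, 10 μL spotted alongside peptide alone; 16 h, 37 °C. Loss of inhibition zone indicates lipid II sequestration.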

For the molecule `CCCCCCCC(=O)N[C@@H](C(=O)N[C@H](CCN)C(=O)NCC(=O)N[C@H](CO)C(=O)N[C@H](Cc1c[nH]c2ccccc12)C(=O)N(C)CC(=O)N[C@@H](CCN)C(=O)N[C@H](CCN)C(=O)N[C@@](C)(Cc1ccccc1)C(=O)N[C@@H](CCC(=O)O)C(=O)N[C@H](C(=O)N[C@@H](C(=O)N[C@@H](C)C(=O)O)C(C)C)C(C)C)C(C)C`, the metabolised at 1 h, 50 µM in the data set on D-peptidase BogQ worked out at 39%. For the same molecule, the metabolised at 24 h, 50 µM in the data set with D-peptidase TriF came out at 0%. Besides, the MIC in the data set on Escherichia coli [1] and with Staphylococcus aureus was more than 50 µg/mL throughout.
As for `CCCCCCCC(=O)N[C@@H](C(=O)N[C@H](CCN)C(=O)NCC(=O)N[C@H](CO)C(=O)N[C@H](Cc1c[nH]c2ccccc12)C(=O)N(C)CC(=O)N[C@@H](CCN)C(=O)N[C@H](CCN)C(=O)N[C@@](C)(Cc1ccccc1)C(=O)N[C@@H](CCC(=O)O)C(=O)N[C@H](C(=O)N[C@@H](C(=O)N[C@@H](C)C(=O)O)[C@@H](C)CC)C(C)C)C(C)C`, in the data set with D-peptidase BogQ, the metabolised at 1 h, 50 µM is 40%. For the same molecule, in the data set on D-peptidase TriF, the metabolised at 24 h, 50 µM is 0%. The MIC in the data set with Escherichia coli [1] and in the data set with Staphylococcus aureus was more than 50 µg/mL throughout.
For the molecule `CCCCCCCC(=O)N[C@@H](C(=O)N[C@H](C)C(=O)NCC(=O)N[C@H](CO)C(=O)N[C@H](Cc1c[nH]c2ccccc12)C(=O)N(C)CC(=O)N[C@@H](CCN)C(=O)N[C@H](CCN)C(=O)N(C)[C@@H](Cc1ccccc1)C(=O)N[C@@H](CCC(=O)O)C(=O)N[C@H](C(=O)N[C@@H](C(=O)N[C@@H](C)C(=O)O)C(C)C)C(C)C)C(C)C` (Octanoyl-[dV][dA]G[dS][dW][Sar][Dab][dDab][NMeF]EV[dV]A-OH), in the data set with D-peptidase BogQ, the metabolised at 1 h, 50 µM stood at 11%. The metabolised at 24 h, 50 µM with D-peptidase TriF came to 0%. Moreover, the MIC with Escherichia coli [1] and with Staphylococcus aureus was more than 50 µg/mL in each case.
As for `CCCCCCCC(=O)N[C@@H](C(=O)N[C@H](CCN)C(=O)NCC(=O)N[C@H](CO)C(=O)N[C@H](Cc1c[nH]c2ccccc12)C(=O)N[C@@H](CO)C(=O)N[C@@H](CCN)C(=O)N[C@H](CCN)C(=O)N[C@@H](Cc1ccccc1)C(=O)N[C@@H](CCC(=O)O)C(=O)N[C@H](C(=O)N[C@@H](C(=O)N[C@@H](C)C(=O)O)C(C)C)C(C)C)C(C)C` (Octanoyl-[dV][dDab]G[dS][dW]S[Dab][dDab]FEV[dV]A-OH), the metabolised at 1 h, 50 µM with D-peptidase BogQ was more than 90%. Also, the metabolised at 24 h, 50 µM in the data set on D-peptidase TriF is 100%. Also, the MIC is 1.56 µg/mL with Escherichia coli [1] and 50 µg/mL with Staphylococcus aureus. Further, the hemolysis at 0.5 h, 200 ug/ml in data set [2] was 53%.
For `CCCCCCCC(=O)N[C@@H](C(=O)N[C@H](CCN)C(=O)NCC(=O)N[C@H](CO)C(=O)N[C@H](Cc1c[nH]c2ccccc12)C(=O)N[C@@H](CO)C(=O)N[C@@H](CCN)C(=O)N[C@H](CCN)C(=O)N(C)[C@@H](Cc1ccccc1)C(=O)N[C@@H](CCC(=O)O)C(=O)N[C@H](C(=O)N[C@@H](C(=O)N[C@@H](C)C(=O)O)C(C)C)C(C)C)C(C)C` (Octanoyl-[dV][dDab]G[dS][dW]S[Dab][dDab][NMeF]EV[dV]A-OH), the metabolised at 1 h, 50 µM in the data set with D-peptidase BogQ was 15%. For the same molecule, the figures for the minimal inhibitory concentration (MIC) in the data set with Escherichia coli [1] and in the data set on Staphylococcus aureus were 6.25 µg/mL and more than 50 µg/mL, respectively. For the same molecule, in data set [2], the hemolysis at 0.5 h, 200 ug/ml worked out at 30%. Also, in the data set with Escherichia coli [3], the outcome was Active.
With `CCCCCCCC(=O)N[C@@H](C(=O)N[C@H](CCN)C(=O)NCC(=O)N[C@H](CO)C(=O)N[C@H](Cc1c[nH]c2ccccc12)C(=O)NC(C)(C)C(=O)N[C@@H](CCN)C(=O)N[C@H](CCN)C(=O)N[C@@H](Cc1ccccc1)C(=O)N[C@@H](CCC(=O)O)C(=O)N[C@H](C(=O)N[C@@H](C(=O)N[C@@H](C)C(=O)O)C(C)C)C(C)C)C(C)C` (Octanoyl-[dV][dDab]G[dS][dW][Aib][Dab][dDab]FEV[dV]A-OH), the metabolised at 24 h, 50 µM in the data set on D-peptidase TriF is 0%. Besides, the minimal inhibitory concentration (MIC) was 3.13 µg/mL in the data set with Escherichia coli [1] and more than 50 µg/mL in the data set on Staphylococcus aureus.
For the molecule `CCCCCCCC(=O)N[C@@H](C(=O)N[C@H](CCN)C(=O)NCC(=O)N[C@H](CO)C(=O)N[C@H](Cc1c[nH]c2ccccc12)C(=O)N(C)CC(=O)N[C@@H](CCN)C(=O)N[C@H](CCN)C(=O)N[C@@H](Cc1ccccc1)C(=O)N[C@@H](CCC(=O)O)C(=O)N[C@H](C(=O)N[C@@H](C(=O)N[C@@H](C)C(=O)O)C(C)C)C(C)C)C(C)C` (Octanoyl-[dV][dDab]G[dS][dW][Sar][Dab][dDab]FEV[dV]A-OH), in the data set with D-peptidase TriF, the metabolised at 24 h, 50 µM stood at 0%. In addition, the figures for the minimal inhibitory concentration (MIC) with Escherichia coli [1] and in the data set with Staphylococcus aureus were 3.13 µg/mL and more than 50 µg/mL, respectively. In addition, in data set [2], the hemolysis at 0.5 h, 200 ug/ml came to 38%. Further, in the data set on Escherichia coli [3], the outcome was Active.
As for `CCCCCCCC(=O)N[C@@H](C(=O)N[C@H](CCN)C(=O)NCC(=O)N[C@H](CO)C(=O)N[C@H](Cc1c[nH]c2ccccc12)C(=O)N(C)CC(=O)N[C@@H](CCN)C(=O)N[C@H](CCN)C(=O)N(C)[C@@H](Cc1ccccc1)C(=O)N[C@@H](CCC(=O)O)C(=O)N[C@H](C(=O)N[C@@H](C(=O)N[C@@H](C)C(=O)O)[C@@H](C)CC)C(C)C)C(C)C` (Octanoyl-[dV][dDab]G[dS][dW][Sar][Dab][dDab][NMeF]EV[d(aIle)]A-OH), in the data set on D-peptidase BogQ, the metabolised at 1 h, 50 µM worked out at 46%. Besides, the metabolised at 24 h, 50 µM in the data set with D-peptidase TriF worked out at 0%. Besides, the values for the MIC in the data set with Escherichia coli [1] and in the data set on Staphylococcus aureus were 3.13 µg/mL and more than 50 µg/mL, respectively.
In the case of `CCCCCCCC(=O)N[C@@H](C(=O)N[C@H](CCN)C(=O)NCC(=O)N[C@H](CO)C(=O)N[C@H](Cc1c[nH]c2ccccc12)C(=O)N(C)CC(=O)N[C@@H](CCN)C(=O)N[C@H](CCN)C(=O)N(C)[C@@H](Cc1ccccc1)C(=O)N[C@@H](CCC(=O)O)C(=O)N[C@H](C(=O)N[C@@H](C(=O)N[C@@H](C)C(=O)O)C(C)C)C(C)C)C(C)C` (Octanoyl-[dV][dDab]G[dS][dW][Sar][Dab][dDab][NMeF]EV[dV]A-OH), the metabolised at 1 h, 50 µM with D-peptidase BogQ turned out to be 43%. In the data set on D-peptidase TriF, the metabolised at 24 h, 50 µM amounted to 0%. Moreover, the minimal inhibitory concentration (MIC) was 6.25 µg/mL with Escherichia coli [1] and more than 50 µg/mL in the data set on Staphylococcus aureus. In data set [2], the hemolysis at 0.5 h, 200 ug/ml is 60 to 78%. Besides, in the data set on Escherichia coli [3], the result was Active.
Turning to `CCCCCCCC(=O)N[C@@H](C(=O)N[C@@H](C(=O)NCC(=O)N[C@H](CO)C(=O)N[C@H](Cc1c[nH]c2ccccc12)C(=O)N(C)CC(=O)N[C@@H](CCN)C(=O)N[C@H](CCN)C(=O)N(C)[C@@H](Cc1ccccc1)C(=O)N[C@@H](CCC(=O)O)C(=O)N[C@H](C(=O)N[C@@H](C(=O)N[C@@H](C)C(=O)O)C(C)C)C(C)C)C(C)C)C(C)C` (Octanoyl-[dV][dV]G[dS][dW][Sar][Dab][dDab][NMeF]EV[dV]A-OH), the metabolised at 1 h, 50 µM with D-peptidase BogQ was determined as 12%. Also, the metabolised at 24 h, 50 µM in the data set with D-peptidase TriF was found to be 0%. In addition, the MIC in the data set on Escherichia coli [1] and in the data set on Staphylococcus aureus was more than 50 µg/mL in each case.
